What was measured:
HeLa = assay: Cytostatic activity against human HeLa cells assessed as inhibition of cell proliferation after 72 hrs by MTT assay; type: functional, cell-based
Outline: (§1)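 Monolayer cells grown in DMEM with 10% FBS were seeded on day 0 at 3000–6000 cells/well, set by each line's doubling time. Agents were added the next step in five 10-fold dilutions (0.01–100) for 72 h, with DMSO ≤0.1% and a solvent control. MTT absorbance was converted to percentage growth versus untreated wells on the same plate. Where all PGs exceeded 50, the top concentration was reported as ">". ANOVA/Tukey, p<0.05.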

MCF7 = assay: Cytostatic activity against human MCF7 cells assessed as inhibition of cell proliferation after 72 hrs by MTT assay; type: functional, cell-based; details: MCF7, 72 h; outline: as §1
HepG2 = assay: Cytostatic activity against human HepG2 cells assessed as inhibition of cell proliferation after 72 hrs by MTT assay; type: functional, cell-based; details: HepG2, 72 h; outline: as §1
SW-620 = assay: Cytostatic activity against human SW620 cells assessed as inhibition of cell proliferation after 72 hrs by MTT assay; type: functional, cell-based; details: SW-620, 72 h; outline: as §1
MIA PaCa-2 = assay: Cytostatic activity against human MIAPaCa2 cells assessed as inhibition of cell proliferation after 72 hrs by MTT assay; type: functional, cell-based; details: MIA PaCa-2, 72 h; outline: as §1
WI-38 = assay: Cytotoxicity against human WI38 cells assessed as inhibition of cell proliferation after 72 hrs by MTT assay; type: cell-based; details: WI-38, 72 h; outline: as §1

| Compound | IC50 (HeLa) | IC50 (MCF7) | IC50 (HepG2) | IC50 (SW-620) | IC50 (MIA PaCa-2) | IC50 (WI-38) |
| --- | --- | --- | --- | --- | --- | --- |
| Nc1ccn(CCC2(N)OC(=O)C(OCc3ccccc3)=C2OCc2ccccc2)c(=O)n1 (racemic) | > 100 µM | 32 µM | > 100 µM | > 100 µM | > 100 µM | 88.9 µM |
| Nc1ncn(C/C=C2\OC(=O)C(O)=C2OCc2ccccc2)c(=O)n1 | > 100 µM | > 100 µM | > 100 µM | > 100 µM | > 100 µM | > 100 µM |
| O=C1O[C@H]([C@@H](O)Cn2c(=O)[nH]c(=O)[nH]c2=O)C(OCc2ccccc2)=C1OCc1ccccc1 | > 100 µM | > 100 µM | > 100 µM | > 100 µM | > 100 µM | > 100 µM |
| Nc1ncn(C[C@H](O)[C@H]2OC(=O)C(OCc3ccccc3)=C2OCc2ccccc2)c(=O)n1 | > 100 µM | 73.8 µM | > 100 µM | > 100 µM | 71.7 µM | > 100 µM |

Now from value to molecule, other results behind:

| IC50 (HeLa) | IC50 (MCF7) | IC50 (HepG2) | IC50 (SW-620) | IC50 (MIA PaCa-2) | Compound | IC50 (WI-38) |
| --- | --- | --- | --- | --- | --- | --- |
| > 100 µM | 20.9 µM | 42.8 µM | > 100 µM | > 100 µM | NC1(CCn2cc(F)c(=O)[nH]c2=O)OC(=O)C(OCc2ccccc2)=C1OCc1ccccc1 (racemic) | 36.2 µM |
| > 100 µM | > 100 µM | > 100 µM | > 100 µM | > 100 µM | NC1(CCn2ncc(=O)[nH]c2=O)OC(=O)C(OCc2ccccc2)=C1OCc1ccccc1 (racemic) | > 100 µM |
| > 100 µM | > 100 µM | > 100 µM | > 100 µM | > 100 µM | O=C1O/C(=C\Cn2c(=O)[nH]c(=O)[nH]c2=O)C(O)=C1O | 35.3 µM |
| 77.1 µM | 84.9 µM | > 100 µM | > 100 µM | > 100 µM | NC1(CCn2c(=O)[nH]c(=O)[nH]c2=O)OC(=O)C(OCc2ccccc2)=C1OCc1ccccc1 (racemic) | > 100 µM |

From ChEMBL document CHEMBL1795205, “The new 5- or 6-azapyrimidine and cyanuric acid derivatives of l-ascorbic acid bearing the free C-5 hydroxy or C-4 amino group at the ethylenic spacer: CD-spectral absolute configuration determination and biological activity evaluations” (Eur J Med Chem, 2011)
